Measurements: article PMC9382716 (Biochemistry, 2021)
Read-outs that look alike come from different tables or passages of the source.

Key:
[1] = target: T1, Drosophila melanogaster HhC (Drosophila melanogaster, UniProt Q02936); experiment: Cholesterolysis kinetics; type: biochemical; conditions: C−H−Y
T1 sequence (Q02936 258-471 limits assumed): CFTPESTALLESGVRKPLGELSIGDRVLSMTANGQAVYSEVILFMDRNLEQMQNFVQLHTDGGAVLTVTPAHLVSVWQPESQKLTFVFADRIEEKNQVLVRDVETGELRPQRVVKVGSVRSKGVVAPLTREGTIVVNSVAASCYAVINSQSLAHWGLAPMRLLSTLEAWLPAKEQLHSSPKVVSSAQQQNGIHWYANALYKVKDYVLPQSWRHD

[2] = target: T2, HhC (Drosophila melanogaster, UniProt Q02936); experiment: MS/MS mapping of tSP binding site on HhC/tSP adduct; conditions: product form of HhC, preliminary MS/MS
T2 sequence (Q02936 258-471 limits assumed): T1 sequence (Q02936 258-471 limits assumed)

[3] = target: T2, HhC; type: binding; conditions: HhC 5 μM, tSP 10 μM, competitor 200 μM
Procedure, shortened: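 HhC at 5 μM with diazirine-bearing sterol probe tSP and 50 μM azide-linked fluorophore. Saturating cholesterol or test compound added as competitor. UV photolysis. Labeling read by SDS-PAGE with fluorescent gel imaging. Coomassie stain for total HhC.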

[4] = target: T1, Drosophila melanogaster HhC; conditions: read-out: KM as HhC substrate; cited from earlier work

Row | difference in kmax/KM compared with cholesterol [1] | kmax as HhC substrate ([1]; no inhibitor) | Km ([1]; read-out: KM as HhC substrate, no inhibitor) | site of probe attachment on HhC [2] | effect on active-site photolabeling of HhC by tSP [3] | Structure (SMILES) | Km [4]
1 | < 2 fold | 0.0042 s⁻¹ | 6.8 µM | EQLHSSPK (HhC residues 174−181) | – | C#CCCCCOC(=O)CC[C@@H](C)[C@H]1CCC2C3CC4(N=N4)[C@H]4C[C@@H](O)CC[C@]4(C)C3CC[C@@]21C (stereo partly shown) [tSP] | –
2 | – | 0.0019 s⁻¹ | – | – | competitively blocks | CC(C)CCC[C@@H](C)[C@H]1CC[C@H]2[C@@H]3CC=C4C[C@@H](O)CC[C@]4(C)[C@H]3CC[C@]12C [cholesterol] | 1.5 µM
